Laboratory results published in publication PMC2682635 (Psychopharmacology, 2009).
“And” between values parts separate entries of the source, which are not always exact repeats. Equal entries are not always repeated. “Also recorded” adds a separate entry of the source. Where two headings read alike, the source gives them in different places.

Key:
baboons [1] = assay: Fine-motor task; assay type: in vivo, Papio anubis; settings: for Duration to complete the fine-motor task compared to vehicle: across 30, 60 and 120 min
baboons [2] = assay: Food-maintained operant behavior procedure; assay type: in vivo, Papio anubis; settings: for Time food-maintained behavior was suppressed after administration: high doses
In short: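 Test compound or vehicle was diluted in water to 150 ml total and infused intragastrically. Sessions started at 9:00 am right after dosing. Food pellets were available 20 h/day on a fixed-ratio schedule via a Lindsley operandum. Pellets earned were counted in ten 2-h bins up to 20 h. Analysis was repeated-measures two-way ANOVA (dose × time), p<0.05.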

baboons [3] = assay: 30-min continuous behavioral observation session; assay type: in vivo, Papio anubis
rhesus monkeys = settings: food-maintained operant procedure; ref McMahon et al. 2003; cited from earlier work
baboons [4] = assay: Paper and pencil behavioral checklists; assay type: in vivo, Papio anubis; settings: for Return to baseline for all observed behavioral effects, time postadministration: baboon (Papio anubis), in vivo, oral
in vivo = settings: plasma, po
[5] = baboon
[6] = humans, 25 mg/kg 1,4-BD; ref Thai et al. 2006; cited from earlier work
[7] = humans, 25 mg/kg 1,4-BD; ref Thai et al. 2006; cited from earlier work; remark: listed apart in the source
[8] = 180 mg/kg, 2 h after administration, p<0.001
[9] = 180 mg/kg, 4 h after administration
[10] = 100 mg/kg, 60 to 90 min after drug
[11] = 180 mg/kg, 60 to 90 min after drug
[12] = 240 mg/kg, 60 to 90 min after drug

O=C1CCCO1 [GBL, Gamma-butyrolactone]
Duration to complete the fine-motor task compared to vehicle (baboons [1]; 100 mg/kg, p<0.001): increased
Duration to complete the fine-motor task compared to vehicle (baboons [1]; 180 mg/kg, p<0.001): increased
Food-maintained behavior compared to vehicle (baboons [2]; 100 mg/kg, 2 h after administration, p<0.001): decreased
Food-maintained behavior compared to vehicle (baboons [2]; [8]): decreased
Food-maintained behavior compared to vehicle (baboons [2]; [9]): decreased
Food-maintained behavior (baboons [2]; 240 mg/kg, one subject (HA), data not shown): suppressed over the entire 20 h
Increase of food-maintained behavior (baboons [2]; all doses tested): none of the doses increased
Time food-maintained behavior was suppressed after administration (baboons [2]): 4 h
Duration of lip droop compared to vehicle (baboons [3]; [10]): significantly increased
Frequency of ataxia compared to vehicle (baboons [3]; [10]): significantly increased
Frequency of scratch/groom compared to vehicle (baboons [3]; [10]): significantly increased
Frequency of tremor/jerks compared to vehicle (baboons [3]; [10]): significantly increased
Duration of lip droop compared to vehicle (baboons [3]; [11]): significantly higher
Duration of lying down compared to vehicle (baboons [3]; [11]): increased
Frequency of ataxia compared to vehicle (baboons [3]; [11]): significantly higher
Frequency of scratch/groom compared to vehicle (baboons [3]; [11]): decreased
Frequency of tremor/jerks compared to vehicle (baboons [3]; [11]): significantly higher
Frequency of vomit/retch compared to vehicle (baboons [3]; [11]): increased
Observed effects of the high dose (baboons [3]; 240 mg/kg, once in one subject (HA), data not shown): resulted in convulsions; also recorded: vomit/retch, ataxia, tremor/jerks, sedation/anesthesia, and seizures; also recorded: both seizures and catalepsy
Time after administration at which response rate was decreased (rhesus monkeys): 90 min
Time to maximal effect, ataxia (baboons [4]; 100 mg/kg): 30 min
Time to maximal effect, tremor/jerks (baboons [4]; 100 mg/kg): 30 min
Duration of effects in ≥50% of subjects, ataxia (baboons [4]; 100 mg/kg IG): 1.0 h
Duration of effects in ≥50% of subjects, lip droop (baboons [4]; 100 mg/kg IG): 2.0 h
Duration of effects in ≥50% of subjects, vomit (baboons [4]; 100 mg/kg IG): 1.0 h
Number of subjects at maximal effect, ataxia (baboons [4]; 100 mg/kg IG): 3/4
Number of subjects at maximal effect, lip droop (baboons [4]; 100 mg/kg IG): 3/4
Number of subjects at maximal effect, tremor/jerk (baboons [4]; 100 mg/kg IG): 1/4
Number of subjects at maximal effect, vomit (baboons [4]; 100 mg/kg IG): 2/4
Recovery of baseline (100% of subjects), ataxia (baboons [4]; 100 mg/kg IG): 2.5 h
Recovery of baseline (100% of subjects), lip droop (baboons [4]; 100 mg/kg IG): 3.5 h
Recovery of baseline (100% of subjects), vomit (baboons [4]; 100 mg/kg IG): 2.0 h
Time to maximal effects, ataxia (baboons [4]; 100 mg/kg IG): 0.5 h
Time to maximal effects, lip droop (baboons [4]; 100 mg/kg IG): 1.0 h
Time to maximal effects, tremor/jerk (baboons [4]; 100 mg/kg IG): 0.5 h
Time to maximal effects, vomit (baboons [4]; 100 mg/kg IG): 1 h and 1.0 h
Time to maximal effect, ataxia (baboons [4]; 180 mg/kg): 30 min
Time to maximal effect, tremor/jerks (baboons [4]; 180 mg/kg): 30 min
Duration of effects in ≥50% of subjects, ataxia (baboons [4]; 180 mg/kg IG): 4 h and 4.0 h
Duration of effects in ≥50% of subjects, lip droop (baboons [4]; 180 mg/kg IG): 2.5 h
Duration of effects in ≥50% of subjects, tremor/jerk (baboons [4]; 180 mg/kg IG): 5 h and 5.0 h
Duration of effects in ≥50% of subjects, vomit (baboons [4]; 180 mg/kg IG): 1.0 h
Number of subjects at maximal effect, ataxia (baboons [4]; 180 mg/kg IG): 4/4
Number of subjects at maximal effect, lip droop (baboons [4]; 180 mg/kg IG): 4/4
Number of subjects at maximal effect, tremor/jerk (baboons [4]; 180 mg/kg IG): 4/4
Number of subjects at maximal effect, vomit (baboons [4]; 180 mg/kg IG): 4/4
Recovery of baseline (100% of subjects), ataxia (baboons [4]; 180 mg/kg IG): 6.0 h
Recovery of baseline (100% of subjects), lip droop (baboons [4]; 180 mg/kg IG): 6.0 h
Recovery of baseline (100% of subjects), tremor/jerk (baboons [4]; 180 mg/kg IG): 6.0 h
Recovery of baseline (100% of subjects), vomit (baboons [4]; 180 mg/kg IG): 2.0 h
Time to maximal effects, ataxia (baboons [4]; 180 mg/kg IG): 0.5 h
Time to maximal effects, lip droop (baboons [4]; 180 mg/kg IG): 0.5 h
Time to maximal effects, tremor/jerk (baboons [4]; 180 mg/kg IG): 0.5 h
Time to maximal effects, vomit (baboons [4]; 180 mg/kg IG): 1 h and 1.0 h
Return to baseline for all observed behavioral effects, time postadministration (baboons [4]): ≤ 6 h

OCCCCO [1,4-BD, 1,4-butanediol]
AUC (in vivo; monkey, 32 mg/kg): 33.4 µM·h
Cmax (in vivo; monkey, 32 mg/kg): 5.3 to 7.7 µM
half-life (in vivo; monkey, 32 mg/kg): 248 min
AUC (in vivo; monkey, 100 mg/kg): 612 µM·h
Cmax (in vivo; monkey, 100 mg/kg): 47.8 to 590 µM
half-life (in vivo; monkey, 100 mg/kg): 35.3 min
AUC (in vivo; monkey, 180 mg/kg): 942 µM·h
Cmax (in vivo; monkey, 180 mg/kg): 289 to 1100 µM
half-life (in vivo; monkey, 180 mg/kg): 42.7 min
Tmax (in vivo): 30 min
half-life (in vivo; 100 mg/kg): < 60 min
half-life (in vivo; 180 mg/kg): < 60 min
Duration to complete the fine-motor task (baboons [1]; 180 mg/kg, 60 min postadministration, p<0.001): significantly increased
Duration to complete the fine-motor task (baboons [1]; 180 mg/kg, 120 min postadministration, p<0.001): significantly increased
Completion of the fine-motor task (baboons [1]; 240 mg/kg): all subjects failed to complete the task within the maximum time of 120 s
Duration to complete the fine-motor task (baboons [1]; 240 mg/kg, 120 min postadministration, p<0.001): significantly increased
Duration to complete the fine-motor task (baboons [1]; any dose, 30-min postadministration): did not alter
Food-maintained behavior compared to vehicle (baboons [2]; 56 mg/kg, 4 h after administration, p<0.05): increases
Food-maintained behavior compared to vehicle (baboons [2]; [8]): decreased
Food-maintained behavior compared to vehicle (baboons [2]; [9]): decreased
Food-maintained behavior compared to vehicle (baboons [2]; 240 mg/kg, 2 h postadministration, p<0.001): decreased
Food-maintained behavior compared to vehicle (baboons [2]; 240 mg/kg, 4 h postadministration, p<0.05): decreased
Time food-maintained behavior was suppressed after administration (baboons [2]): 4 h
Frequency of scratch/groom compared to vehicle (baboons [3]; 56 mg/kg, 60 to 90 min after drug): increased
Frequency of ataxia compared to vehicle (baboons [3]; [11]): significantly increased
Frequency of scratch/groom compared to vehicle (baboons [3]; [11]): increased
Frequency of tremor/jerks compared to vehicle (baboons [3]; [11]): significantly increased
Frequency of vomit/retch compared to vehicle (baboons [3]; [11]): significantly increased
Duration of lip droop compared to vehicle (baboons [3]; [12]): significantly increased
Frequency of ataxia compared to vehicle (baboons [3]; [12]): significantly increased
Frequency of tremor/jerks compared to vehicle (baboons [3]; [12]): significantly increased
Frequency of vomit/retch compared to vehicle (baboons [3]; [12]): significantly increased
Time lying down compared to vehicle (baboons [3]; [12]): significantly increased
Maximum concentrations of 1,4-BD (range) ([5]; 32 mg/kg 1,4-BD): 0.48 to 0.69 µg/mL
T1/2 for GHB in plasma relative to T1/2 of 1,4-BD (fold longer) ([5]; 100 mg/kg 1,4-BD): five
T1/2 for GHB in plasma relative to T1/2 of 1,4-BD (fold longer) ([5]; 180 mg/kg 1,4-BD): sevenfold
Maximum concentration of GHB, range [6]: 22.2−85.7 μg/ml
Mean maximum concentration of GHB [6]: 45.6 µg/mL
Maximum concentration of 1,4-BD, range [7]: 0.33−14.4 μg/ml
Mean maximum concentration of 1,4-BD [7]: 3.84 µg/mL
Time after administration at which response rate was decreased (rhesus monkeys): 150 min
Duration of effects in ≥50% of subjects, ataxia (baboons [4]; 180 mg/kg IG): 4.0 h
Duration of effects in ≥50% of subjects, lip droop (baboons [4]; 180 mg/kg IG): 2.5 h
Duration of effects in ≥50% of subjects, tremor/jerk (baboons [4]; 180 mg/kg IG): 5.0 h
Duration of effects in ≥50% of subjects, vomit (baboons [4]; 180 mg/kg IG): 2.5 h
Number of subjects at maximal effect, ataxia (baboons [4]; 180 mg/kg IG): 4/4
Number of subjects at maximal effect, lip droop (baboons [4]; 180 mg/kg IG): 2/4
Number of subjects at maximal effect, tremor/jerk (baboons [4]; 180 mg/kg IG): 4/4
Number of subjects at maximal effect, vomit (baboons [4]; 180 mg/kg IG): 3/4
Recovery of baseline (100% of subjects), ataxia (baboons [4]; 180 mg/kg IG): 7.0 h
Recovery of baseline (100% of subjects), lip droop (baboons [4]; 180 mg/kg IG): 4.0 h
Recovery of baseline (100% of subjects), tremor/jerk (baboons [4]; 180 mg/kg IG): 7.5 h
Recovery of baseline (100% of subjects), vomit (baboons [4]; 180 mg/kg IG): 7.5 h
Time to maximal effects, ataxia (baboons [4]; 180 mg/kg IG): 2.0 h
Time to maximal effects, lip droop (baboons [4]; 180 mg/kg IG): 2 h and 2.0 h
Time to maximal effects, tremor/jerk (baboons [4]; 180 mg/kg IG): 1.0 h
Time to maximal effects, vomit (baboons [4]; 180 mg/kg IG): 2.5 h
Duration of effects in ≥50% of subjects, ataxia (baboons [4]; 240 mg/kg IG): 4.0 h
Duration of effects in ≥50% of subjects, lip droop (baboons [4]; 240 mg/kg IG): 3.5 h
Duration of effects in ≥50% of subjects, tremor/jerk (baboons [4]; 240 mg/kg IG): 6.0 h
Duration of effects in ≥50% of subjects, vomit (baboons [4]; 240 mg/kg IG): 1.0 h
Number of subjects at maximal effect, ataxia (baboons [4]; 240 mg/kg IG): 4/4
Number of subjects at maximal effect, lip droop (baboons [4]; 240 mg/kg IG): 3/4
Number of subjects at maximal effect, tremor/jerk (baboons [4]; 240 mg/kg IG): 4/4
Number of subjects at maximal effect, vomit (baboons [4]; 240 mg/kg IG): 3/4
Recovery of baseline (100% of subjects), ataxia (baboons [4]; 240 mg/kg IG): 6.0 h
Recovery of baseline (100% of subjects), lip droop (baboons [4]; 240 mg/kg IG): 5.0 h
Recovery of baseline (100% of subjects), tremor/jerk (baboons [4]; 240 mg/kg IG): 8.0 h
Recovery of baseline (100% of subjects), vomit (baboons [4]; 240 mg/kg IG): 7.5 h
Time to maximal effects, ataxia (baboons [4]; 240 mg/kg IG): 2.0 h
Time to maximal effects, lip droop (baboons [4]; 240 mg/kg IG): 1−2 h and 1 h and 1.0 h
Time to maximal effects, tremor/jerk (baboons [4]; 240 mg/kg IG): 2.0 h
Time to maximal effects, vomit (baboons [4]; 240 mg/kg IG): 1.0 h
Time at which lip droop continued in half of the subjects (baboons [4]; 180 and 240 mg/kg): 2.5−3.5 h
Time postadministration by which lip droop was no longer observed (baboons [4]; 180 and 240 mg/kg): ≤ 5 h
Return to baseline for all observed behavioral effects, time postadministration (baboons [4]): 7−8 h
